This is a sample that favours compounds with a hit; in the whole collection about 1.9% have one here.
PG9 binder – PG9 antibody binding by small molecule; 0.43% of 360,000 active; inhibition, % at 6.7 µM; TR-FRET gp120-PG9 antibody binding; AID 624416; in the data active means inhibition above about 8.5%
UCH37 DUB inh – blocks the human deubiquitinase UCH37; purified proteasome/UCH37, Ub-AMC cleavage fluorescence; AID 588478; 0.33% of 330,000 active; inhibition, % (concentration not given with the values);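 active means mean inhibition over replicate wells above about 20%, limit read from the data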;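 further: 0% = compound-free wells with enzyme and 100% = wells lacking proteasome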
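Reagent: Ub-AMC substrate; assay system: Proteasome-associated human UCH37 deubiquitinase; controls: no-proteasome and no-compound wells; read-out: % inhibition of Ub-AMC cleavage fluorescence; timing: 30 min preincubation with enzyme, 25 min cleavage at room temperature; signal: AMC fluorescence from Ub-AMC cleavage, excitation 355 nm, emission 460 nm; buffer or medium: Tris-HCl pH 7.4 plus ovalbumin, ATP-MgCl2, DTT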
beta cell repl – MIN6 beta-cell proliferation induction; 0.29% of 330,000 active; proliferation, % at 10 µM; MIN6 cells proliferation, ATPlite luminescence, 48 h; cells starved in 0.2% serum; 100% = growth in 10% serum;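 active means compounds whose signal lies at least 3.5 SD above the mean of all wells on their plate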;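 further: 0% = DMSO-treated cells in low-serum medium and 100% = 10% serum control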
Yeast superoxide – lowers age-related superoxide in aged yeast cells; AID 2690; 0.18% of 330,000 active; superoxide response (% of plate mean), % at 10 µM; S. cerevisiae aged cells, superoxide DHE fluorescence; stronger effect = lower value;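 active means superoxide response under a set limit, about three screen SD below normal, cut at about 65% in these data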;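 further: yeast aged for seven days with compound at 30 °C before DHE staining; 100% = average MFI of all compound-treated wells on the plate with controls excluded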
Rce1 inh – inhibitors of yeast Ras-converting enzyme; Q03530; yeast membranes, quenched prenylated peptide cleavage fluorescence; calls only; 0.27% of 290,000 active; AID 2563;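 active means fall in fluorescence gain of 50% or more versus controls, with final raw signal at or below 3038400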;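 further: plate controls were neutral control wells for no effect and wells lacking membranes for full effect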
NR1D1 modulator – Rev-erb alpha (human) modulation; activity, % at 10 µM; P20393; 0.79% of 370,000 active; Rev-erbα–FITC-DNA binding, fluorescence polarization, 90 min;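 active means activity above about 14%, limit read from the data; passing the limit was not always enough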;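 further: 0% = DMSO wells with 35 nM protein and 100% = DMSO wells with 750 nM protein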
Target sequence (P20393 whole entry, looked up): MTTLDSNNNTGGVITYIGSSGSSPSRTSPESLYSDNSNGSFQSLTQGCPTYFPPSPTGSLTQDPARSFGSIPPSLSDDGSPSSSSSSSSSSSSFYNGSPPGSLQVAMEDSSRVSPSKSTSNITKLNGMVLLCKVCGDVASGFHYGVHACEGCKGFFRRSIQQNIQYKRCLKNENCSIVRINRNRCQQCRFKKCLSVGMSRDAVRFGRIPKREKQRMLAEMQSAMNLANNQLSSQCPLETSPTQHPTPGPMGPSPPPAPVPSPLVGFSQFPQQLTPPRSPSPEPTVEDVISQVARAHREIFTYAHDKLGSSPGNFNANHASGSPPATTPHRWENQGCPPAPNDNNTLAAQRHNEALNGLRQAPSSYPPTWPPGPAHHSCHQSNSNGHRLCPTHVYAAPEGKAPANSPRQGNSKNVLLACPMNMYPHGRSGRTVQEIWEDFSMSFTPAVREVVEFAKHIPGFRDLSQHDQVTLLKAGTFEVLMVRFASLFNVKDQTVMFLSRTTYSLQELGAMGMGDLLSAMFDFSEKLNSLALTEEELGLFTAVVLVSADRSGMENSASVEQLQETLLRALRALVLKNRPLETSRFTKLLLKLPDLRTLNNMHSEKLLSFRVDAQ
Rev-erbA confirm – Rev-erb alpha (human) modulation, hit confirmation. shares compounds with NR1D1 modulator. Rev-erb alpha FITC-DNA binding, fluorescence polarization, 90 min. activation, % at 25 µM. 61% of 3,000 active. AID 1259319;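 active means activation at or above a set limit, or at least 3 SD above the negative control mean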;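 further: 0% = 35 nM protein with DMSO and 100% = 750 nM protein high control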
RORg counter – RORgamma DNA-binding activity, dose-response counter-screen; shares compounds with NR1D1 modulator; purified RORgamma protein-FITC-DNA binding, fluorescence polarization; IC50, µM; 8% of 910 active; AID 1259320;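 active means Compounds whose fitted half-maximal concentration for disrupting protein-DNA binding is below 10 micromolar; the record names Rev-erb in its text, so the target is in doubt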
* marks the source's active call; other numbers are inactive results; i = inactive; x = no result shown.

SMILES	PG9 binder	UCH37 DUB inh	beta cell repl	Yeast superoxide	Rce1 inh	NR1D1 modulator	Rev-erbA confirm	others
Cc1ccc(NC(=O)CSc2nc3ccccc3c3nc4ccccc4n23)cc1	2.8	-2.3	-2.5	122.7	i	57.7*	10.2
COC(=O)c1ccc(Cn2ccc3ccc(-c4ccc5ccn(Cc6ccc(OC)cc6)c5c4)cc32)cc1	x	x	x	x	x	4.8	x
CC(C)C(=O)N1CCN(c2ccccc2NC(=S)NC(=O)Cc2ccccc2)CC1	0.1	3.9	-2.8	90.9	i	17.2*	1.7
O=[N+]([O-])c1cccc(C=NNc2cc(Cl)nc(-c3ccccc3)n2)c1	x	9.8	x	x	x	x	x
COc1ccc(-n2c(CCc3ccccc3)nnc2SCC(=O)c2ccc(Cl)cc2)cc1	-0.7	-2.6	-3.1	101.1	i	2.5	x
Fc1ccc(-c2nc3ccc(Br)cn3c2Cc2ccccc2)cc1	3.1	x	x	x	x	19.7*	12.8*
C=CCC[C@@H](Cc1ccc(F)cc1)C(=O)OC[C@H](C)NC(=O)[C@@H](CC=C)CC(=O)N(CCO)Cc1ccccc1	0.9	1.4	-4.4	87.2	x	13.1*	-5.1
COC(=O)CSc1nc(N)c2c3c(sc2n1)CCCC3	-1.6	5.2	-4.7	83.8	i	2.7	x
Cc1cc(=O)oc2cc(OCC3CC(c4ccc(Cl)cc4)=NO3)ccc12 (stereo not given)	-1.0	-19.2	0.0	97.4	i	79.6*	71.6*	RORg counter=i
CCOc1ncccc1C(=O)Nc1ccc(C(=O)Nc2ccc(OC)cc2)cc1	4.1	-16.0	-3.9	96.2	x	21.5*	13.6
O=C1COc2ccc(C(=O)CSc3nc4ccccc4c(=O)n3-c3ccc(Cl)c(Cl)c3)cc2N1	-0.2	-5.8	-6.0	97.0	i	25.8*	6.7
Cc1cc(C)n2cc(CSc3ccc(Br)cc3)nc2n1	-0.5	-9.5	0.2	106.1	i	-3.7	x
COc1ccc(S(=O)(=O)N2CCCCCC2)cc1C(=O)Nc1ccc(C)cn1	-0.2	-3.3	2.8	88.2	i	100.5*	29.8*	RORg counter=0.787*
O=C1c2ccccc2C(Nc2ccc(S(=O)(=O)N3CCCCC3)cc2)N1c1ccccn1 (stereo not given)	-0.8	1.4	-1.2	118.7	i	24.7*	21.3*
N#C/C(=C/c1ccc(N2CCOCC2)o1)C(=O)Nc1ccccc1	-16.2	19.3	x	x	i	53.4*	26.0*
CCN1CCN(c2ncnc3sc(C)c(-c4ccccc4)c23)CC1	-0.7	-0.3	-2.4	101.6	i	4.9	x
Cc1sc2ncnc(SCC(=O)NC(C)(C)C)c2c1C	0.8	-2.0	-2.8	105.0	i	0.9	x
ON=Cc1ccnc(SCc2ccccc2)n1	x	3.1	x	x	x	x	x
O=C1NC(Cc2ccccc2)c2nc3ccc(Cl)cc3c(=O)n2-c2cc3ccccc3cc21 (stereo not given)	-0.9	x	x	x	x	21.5*	1.9
N#Cc1c(N)nc(SCc2ccccn2)c(C#N)c1-c1cccs1	-2.3	-1.8	-4.0	106.9	i	-0.7	x
CC(=NNC(=O)Cn1ccc(C(F)(F)F)n1)c1ccc(N2CCOCC2)cc1	x	-3.8	x	x	x	x	x
CC(=O)c1sc(NC(=O)COc2ccc(Cl)cc2C)nc1C	2.9	0.9	0.4	78.8	i	84.1*	25.3*
COc1ccc(N(CC(=O)NN=Cc2ccc3c(c2)OCO3)S(=O)(=O)c2ccccc2)cc1	x	5.6	x	x	x	x	x
CCc1n[nH]c(=S)n1N=Cc1c(C)nn(-c2ccccc2)c1Cl	x	0.2	x	x	x	x	x
CCOC(=O)c1c(-c2ccccc2)csc1NC(=O)/C(C#N)=C/c1ccc(O)c(OC)c1	1.8	3.5	x	103.9	i	26.3*	36.5*	RORg counter=>40
SMILES	PG9 binder	UCH37 DUB inh	beta cell repl	Yeast superoxide	Rce1 inh	NR1D1 modulator	Rev-erbA confirm	others
COc1ccccc1NCC(=O)NN=C(C)c1cccs1	x	1.0	x	x	x	x	x
COc1ccc2c(c1)c(=O)c(C(=O)c1ccc(F)cc1)cn2CC(=O)Nc1ccc(F)cc1	7.2	6.3	-0.4	91.5	i	33.0*	25.9*
Cc1c(NC(=O)C2CCCN(S(=O)(=O)c3c(C(C)C)cc(C(C)C)cc3C(C)C)C2)c(=O)n(-c2ccccc2)n1C (stereo not given)	x	x	x	x	x	28.5*	24.5*
N#C/C(=C\c1ccc(-c2ccc(C(=O)O)cc2)o1)C(=O)NCC1CCCO1 (stereo not given)	x	-23.8	2.6	98.5	i	x	x
COc1cccc2cc(C(=O)NCc3ccc(Cl)cc3)c(=O)oc12	0.1	-11.1	-3.3	88.3	i	21.1*	10.1
C(=NNc1nncn1N=Cc1ccco1)c1ccco1	x	11.9	x	x	x	x	x
CCOC(=O)c1c(-c2ccc(C)cc2)csc1NC(=O)c1cccc(N2C(=O)CCC2=O)c1	-1.1	-63.3	-0.7	109.5	i	26.1*	8.5
CNC(=O)/C(C#N)=C/c1cn(CC(=O)OC)c2ccccc12	-1.7	8.7	-1.2	101.5	i	0.5	x
CCC(=O)N=c1sc2c(OC)ccc(OC)c2n1C	0.1	2.4	-2.1	108.9	i	46.9*	29.7*	RORg counter=>40
Cn1c(=O)c2c(nc(SCC(=O)c3cccs3)n2Cc2ccc(F)cc2)n(C)c1=O	0.8	1.2	-4.1	104.5	i	133.4*	99.9*	RORg counter=>40
N#C/C(=N/Nc1ccc([N+](=O)[O-])cc1)C(=N)N1CCCCC1	-3.0	x	x	x	i	28.4*	20.3*
COc1ccccc1CNC(=O)CSc1nc(N)c(C#N)c(-c2cccs2)c1C#N	1.5	-4.9	-1.7	95.8	i	35.1*	24.6*
O=C(Nc1ccccc1C(F)(F)F)OCCN1C(=O)CCC12CCC(c1ccccc1)CC2 (stereo not given)	x	x	x	x	x	26.5*	28.3*	RORg counter=>40
CCOC(=O)c1c(NC(=O)c2ccc(S(=O)(=O)N3CCOCC3)cc2)sc2c1CC(C)(C)NC2(C)C	0.8	-170.1	-6.2	89.1	i	42.2*	8.3
COc1ccc(-c2nnc(NC(=O)c3cccs3)s2)c(OC)c1	0.2	-33.5	-2.9	84.2	x	3.5	x
O=C(CSc1nnc(Cc2ccccc2)o1)c1ccc(F)cc1	-1.2	1.3	-2.2	91.0	i	2.0	x
COC(=O)c1ccc(Cn2ccc3ccc(-c4ccc5ccn(C(=O)c6cccc(OC)c6)c5c4)cc32)cc1	x	x	x	x	x	39.5*	52.2*	RORg counter=>40
Cc1cc(C)c2c(c1)C(=NNC(=S)Nc1ccc(F)cc1)CCC2	x	1.1	x	x	x	x	x
Nc1ccccc1C(=O)NN=C1C2CN3CCN(C2)CC1(Cc1ccccc1)C3	x	-141.2	x	x	x	x	x
CC(C)C(=O)ON=C1CCS(=O)(=O)c2sccc21	x	2.3	x	x	x	x	x
COc1ccc(C2/C(=C(\O)c3ccc4c(c3)OCCO4)C(=O)C(=O)N2Cc2cccnc2)cc1OC (stereo not given)	3.1	12.4	-2.5	78.1	i	-6.2	x
